# PubChem BioAssay
# Calls of active or inactive are those of the source.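 The calls were made as follows, unless noted: active = GFP response above 150% of the DMSO level; inconclusive = fewer than 70 events counted for a yeast strain; inactive = the rest.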
# Tests used:
# [1] = hit retest on RPL19A-GFP reporter strain – cell-based, S. cerevisiae, flow cytometry, cherry picks, mother/daughter gates, confirmation (AID 2270;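 active = GFP response below 50% of the DMSO control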); details: 3 h, at 10 µM, stronger effect = lower value, 100 = same GFP as DMSO wells
# [2] = yeast TOR pathway reporter LAP4-GFP change – cell-based, cherry picks, flow cytometry, mother/daughter gates, confirmation (AID 2271;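 active = GFP response above 150% of the DMSO control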;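 also: ratio of sample to DMSO plate mean so 100% equals DMSO level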); details: S. cerevisiae LAP4-GFP strain, 3 h, at 10 µM, stronger effect = higher value, 100 means same as DMSO control
# Method in brief: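 Material: Alexa 633-stained baker's yeast GFP-fusion strain; Compound dosing: single test-compound dose, 10 µM final; Incubation: 30 °C, 3 h compound incubation, rotating; Detection: HT flow cytometry, GFP fluorescence channel; Control set: positive rapamycin (400 ng/mL), negative DMSO.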
# [3] = TOR pathway reporter MEP2-GFP, retest of hits – S. cerevisiae, flow cytometry GFP, cherry picks, confirmation (AID 2272;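 active = GFP response above 150% of the DMSO control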;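 also: ratio of well signal to plate DMSO mean so 100% equals DMSO level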); details: S. cerevisiae MEP2-GFP strain, 3 h, at 10 µM, stronger effect = higher value
# [4] = yeast AGP1-GFP fluorescence change, single-dose – cell-based, flow cytometry, S. cerevisiae, cherry picks, confirmation (AID 2273);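 also: median GFP channel fluorescence over the whole cell population gate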; details: S. cerevisiae AGP1-GFP strain, 3 h, at 10 µM
# [5] = TOR pathway CIT2 reporter hit retest – S. cerevisiae, GFP fusion, cherry picks, mother/daughter gates, confirmation (AID 2274); details: S. cerevisiae CIT2-GFP strain, flow cytometry, 3 h, at 10 µM, stronger effect = higher value
# [6] = measured here: daughter cell gate
# [7] = measured here: mother cell gate
# [8] = measured here: daughter cell gate response
# [9] = measured here: mother cell gate response
Compound,GFP response vs DMSO [1],"GFP response vs DMSO [1, 6] [%]","GFP response vs DMSO [1, 7] [%]",GFP response relative to DMSO [2],"GFP response relative to DMSO [2, 8] [%]","GFP response relative to DMSO [2, 9] [%]",GFP response vs DMSO [3],"GFP response, % of DMSO [4]","GFP response, % of DMSO [5]","GFP response, % of DMSO [5, 6] [%]","GFP response, % of DMSO [5, 7] [%]"
O=c1[nH]c2c(=O)[nH]cnc2nc1-c1ccccc1,103% (inactive),94.9,96.3,97% (inactive),95.9,88.8,101% (inactive),98.2% (inactive),97.3% (inactive),86.6,89.5
Cc1ccsc1/C=N/Nc1ncc(Cl)cc1Cl,97% (inactive),94.2,85.8,177% (active),107,189,109% (inactive),83.7% (inactive),100% (inactive),101,84.6
CCOc1c(Br)ccc2c1sc1nc[nH]c(=O)c12,101% (inactive),99.8,100,105% (inactive),99,108,103% (inactive),99.1% (inactive),100% (inactive),97.6,100
CC[n+]1ccc(/C=C/c2c[nH]c3ccccc23)cc1,100% (inactive),101,98.8,104% (inactive),104,105,128% (inactive),102% (inactive),117% (inactive),119,119
N#Cc1nccnc1S(=O)(=O)c1cccs1,96.2% (inactive),99.5,94.6,166% (active),149,162,106% (inactive),96.1% (inactive),103% (inactive),103,98.2
CCN=C(NCC)SC1CC(=O)N(c2cccc(OCC)c2)C1=O (centres undefined),99.2% (inactive),97.1,98.4,101% (inactive),99.2,98.3,100% (inactive),101% (inactive),103% (inactive),103,102
CCCCN(CC)S(=O)(=O)c1ccc(C(=O)Nc2nnc(COC)o2)cc1,96.6% (inactive),96.7,98.1,100% (inactive),99.3,99.5,97.5% (inactive),103% (inactive),102% (inactive),100,101
S=c1[nH]nc(-c2ccco2)n1/N=C/C(Cl)=C/c1ccccc1,98.4% (inactive),98.5,98.3,129% (inactive),121,131,112% (inactive),95.6% (inactive),97.8% (inactive),100,94.5
O=C(c1cc(-c2cccc(Cl)c2)on1)N1CCc2ccccc2C1,99.2% (inactive),100,99.5,95.7% (inactive),95.9,95.2,99% (inactive),104% (inactive),97.3% (inactive),97.4,96.8
CCN(CC)Cc1c(O)ccc2c(C)c(CC(=O)OC)c(=O)oc12,103% (inactive),101,100,101% (inactive),97.5,102,103% (inactive),106% (inactive),100% (inactive),99.2,95.6
CCOC(=O)C(=CNNc1cccc(Cl)c1)C(=O)OCC,103% (inactive),102,102,131% (inactive),125,137,111% (inactive),103% (inactive),103% (inactive),101,104
CNC(=O)c1c(O)c2cccc3c2n(c1=O)CC3,102% (inactive),99.1,103,94.2% (inactive),90.7,94.6,97.5% (inactive),100% (inactive),93.5% (inactive),90.9,93.3
Cc1cc(N2CCOCC2)n2nc(C)c(-c3ccccc3)c2n1,103% (inactive),100,102,98.2% (inactive),95.9,97.3,101% (inactive),101% (inactive),98.8% (inactive),97.4,98.1
O=C(Nc1nc(-c2ccccc2Cl)cs1)c1cccnc1,100% (inactive),94.7,99.2,97.4% (inactive),95.6,99.3,100% (inactive),89.1% (inactive),99.1% (inactive),94.8,97.7
CCOC(=O)c1cc2c(=O)n3ccccc3nc2n(CCOC)c1=NC(=O)C(C)(C)C,99.4% (inactive),99.1,97.3,94.4% (inactive),92.6,94.1,99% (inactive),103% (inactive),94.4% (inactive),93.8,93.2
Cc1ccc(C(=O)/C=C/C(=O)c2ccc(C)cc2)cc1,103% (inactive),104,97.7,195% (active),190,201,101% (inactive),111% (inactive),95.9% (inactive),100,84.8
CCCCCn1c(=O)c(C(=O)OCC)c(O)c2ccccc21,97.6% (inactive),96.1,99.7,99.2% (inactive),96,100,102% (inactive),90% (inactive),92.6% (inactive),89.9,93.8

Compound,GFP response vs DMSO [1],"GFP response vs DMSO [1, 6] [%]","GFP response vs DMSO [1, 7] [%]",GFP response relative to DMSO [2],"GFP response relative to DMSO [2, 8] [%]","GFP response relative to DMSO [2, 9] [%]",GFP response vs DMSO [3],"GFP response, % of DMSO [4]","GFP response, % of DMSO [5]","GFP response, % of DMSO [5, 6] [%]","GFP response, % of DMSO [5, 7] [%]"
CN(O)/C=c1/ccc2c(n1)C(=O)C=CC=2,105% (inactive),108,100,192% (active),170,188,115% (inactive),93.2% (inactive),167% (active),150,161
Cc1ccc(N2C(=O)C3C4C=CC(CNC(=S)N5CCN(c6cccc(C)c6)C(C)C5)(O4)C3C2=O)cc1 (centres undefined),97.3% (inactive),97.3,96.7,92.9% (inactive),92.9,94.4,103% (inactive),103% (inactive),100% (inactive),97.6,100
O=C(COc1ccccc1)NNC(=S)NC(=O)c1ccccc1,114% (inactive),118,110,171% (active),165,166,127% (inactive),116% (inactive),108% (inactive),121,98.7
Cc1nc(Sc2ccccc2)c(C#N)c(C)c1[N+](=O)[O-],98.2% (inactive),99.4,96.6,94.1% (inactive),92.8,91.9,109% (inactive),88.4% (inactive),115% (inactive),117,113
O=c1cnnc(SCc2ccc([N+](=O)[O-])cc2)[nH]1,97.4% (inactive),99.1,96.2,102% (inactive),101,100,105% (inactive),96% (inactive),98.3% (inactive),99.1,98.5
COc1ccc(OC)c(C(=O)/C=C/c2ccccc2C(F)(F)F)c1,97.6% (inactive),95.8,98.7,102% (inactive),103,103,105% (inactive),98.9% (inactive),94.7% (inactive),96.8,94.7
O=[N+]([O-])c1ccc(S(=O)(=O)c2ccccc2)nc1,84.5% (inactive),96.4,77.4,176% (active),156,174,126% (inactive),114% (inactive),108% (inactive),131,91.5
CCN(CC)S(=O)(=O)c1cccc(C(=O)NCC(c2ccccc2)N(C)C)c1 (centres undefined),99.7% (inactive),102,98.5,110% (inactive),111,106,106% (inactive),104% (inactive),104% (inactive),106,98
Cc1ccc(C(C[N+](=O)[O-])n2nc(C)cc2C)cc1 (centres undefined),97% (inactive),101,93.6,120% (inactive),120,125,103% (inactive),102% (inactive),90.9% (inactive),95.2,87.8
Cc1ccc(C(=O)N2c3ccccc3NC(=O)C2C)cc1 (centres undefined),99.9% (inactive),98.1,100,102% (inactive),98.7,105,100% (inactive),100% (inactive),97.8% (inactive),94.8,98.7
CSc1ccc(-c2cc(=O)c3ccccc3o2)cc1,92% (inactive),89.3,92.5,117% (inactive),110,118,95.2% (inactive),90.5% (inactive),84.7% (inactive),81.6,84.8
O=C(OCn1ncc(Br)c(Br)c1=O)c1c(F)cccc1F,93.3% (inactive),94,90.6,168% (active),153,175,98.8% (inactive),116% (inactive),97.2% (inactive),105,88.8
CCOC(=O)c1c(C)oc2c1c(C(c1ccncc1)N1CCOCC1)c(O)c1ccccc12 (centres undefined),102% (inactive),109,89.6,186% (active),167,180,131% (inactive),101% (inactive),103% (inactive),114,94.4
Cc1nnc(NC(=O)c2csc3c2CCC(C)C3)s1 (centres undefined),91.5% (inactive),87.2,93.3,117% (inactive),110,124,93.5% (inactive),93% (inactive),78.2% (inactive),76.8,77.3
COc1ccc(-c2noc(CCCc3ccccc3)n2)cc1OC,101% (inactive),98.7,100,96.2% (inactive),98.7,98.3,104% (inactive),104% (inactive),95.2% (inactive),94.8,96.6
N#C/C(C(=O)Nc1ccc(Cl)cc1)=C(/S)Nc1ccccc1,98.8% (inactive),98.9,99.3,105% (inactive),104,104,101% (inactive),100% (inactive),105% (inactive),105,105
O=[N+]([O-])c1cc(CN2CCN(c3ccccc3)CC2)c(O)c2ncccc12,76.4% (inactive),108,59.5,161% (active),138,165,114% (inactive),78.8% (inactive),97.3% (inactive),106,88.2
